This series in a line: Toxicity liver stage against HepG2, at 10uM. The class given is cell-based. Also on record: test concentration 10 uM, cell line HepG2-A16-CD81EGFP. To be noted: human, HepG2-A16-CD81EGFP cells; read-out: INHIBITION
In short, it runs like this: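 Uninfected HepG2-A16-CD81EGFP cells, 3 × 10^3 per well, 1536-well, plated on prespotted compound at 10 μM final, parasite-free screening media added to match infected plates; puromycin 10 μM positive, DMSO 0.5% negative; run in parallel with 48 h PbLuc assay at 37 °C, 5% CO2; viability by CellTiter-Glo luminescence, normalized to controls.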

With `CCOc1cc(CNC(=O)c2cnn(CC)c2C(F)(F)F)ccn1`, the cytotoxicity at 10 µM was 16.8%. For the molecule `CCC(NC(=O)c1c(C(=O)O)cnn1C)c1ccc(C)cc1C` (stereo not given), the cytotoxicity at 10 µM is -7.58%. With `CC(C)N1CCOCC2(CN(Cc3ccco3)CCO2)C1` (stereo not given), the cytotoxicity at 10 µM is -7.53%. Take `Cc1nccn1Cc1cccc(CNC(=O)c2ccn(C)c(=O)c2)c1`: the cytotoxicity at 10 µM came out at 5.82%. In the case of `O=C(NCc1nn(-c2ccccc2)c2c1CCC2)NCC1COCCO1` (stereo not given), the cytotoxicity at 10 µM is -3.39%. As to `CCn1nc(C)cc1NC(=O)CCn1nc(C)c(Br)c1C`, the cytotoxicity at 10 µM is 10.8%. With `CC(C)(C)c1coc([C@@H]2COCCN2Cc2c[nH]cn2)n1` the figure was 1.21%; with `COc1ccccc1OC1CCN(C(=O)C2CCCN(C)C2)CC1` (stereo not given), -53.5%; with `Cc1nccn1-c1ccc(CNC(=O)c2ccc([S+](C)[O-])cc2)cn1` (stereo not given), -18.1%.

On to `COCCOCC(=O)NC(C#N)c1cc(Cl)cc(Cl)c1` (stereo not given), for which the cytotoxicity at 10 µM turned out to be 8.31%. As to `O=C(N[C@H]1CN[C@H]2CCCO[C@H]21)c1cccnc1`, the cytotoxicity at 10 µM was -9.99%. On to `CCS(=O)(=O)N1CCCC2(COCCN(c3cnccn3)C2)C1` (stereo not given), for which the cytotoxicity at 10 µM was determined as 10.2%.

Regarding `CS(=O)(=O)CCCOc1cccc(-n2ccnc2)c1`, the cytotoxicity at 10 µM was 5.13%. For `O=C(N[C@@H]1CCC[C@@H](N2CCOCC2)[C@@H]1O)c1cnn2cccnc12`, the cytotoxicity at 10 µM was -21.9%. As to `Cc1cccc(C(=O)N2CCCC2)c1NCC(=O)NC(C)(C#N)C1CC1` (stereo not given), the cytotoxicity at 10 µM was -6.8%.

As for `N#Cc1ccc(CN2C[C@@H](F)[C@@H](OCc3nc4cnccc4[nH]3)C2)cc1`, the cytotoxicity at 10 µM was -3.67%. Regarding `CCc1ncc2c(n1)CN(CC(=O)Nc1ccc(Cl)cn1)CC2`, the cytotoxicity at 10 µM was found to be 1.47%.

With `CN1CCN(c2ccc3ccc(C(=O)N4CCCCO4)cn23)CC1`, the cytotoxicity at 10 µM is -7.3%. With `CC(NC(=O)C1=NN(C)C(=O)CC1)c1ccc(F)cc1F` (stereo not given) the figure was -4.4%; with `O=C(Nc1cccc(OCc2ccc(F)cc2)c1)C1COCCO1` (stereo not given), 1.18%; with `Cc1cc(C2CCCN(C(=O)c3ccc(OCC4CC4)nc3)C2)n[nH]1` (stereo not given), -12.9%. With `Cc1c(C(=O)N2CCCC(C(=O)c3nccn3C)C2)c[nH]c(=O)c1C#N` (stereo not given) the figure was 5.73%. The figure for `O=C(NC1CC1)C1CCN(c2cccc(C(F)(F)F)n2)CC1` is 5.17%; for `Cn1cc(CN2C[C@@H]3CN(C(=O)c4cccn4C)CCO[C@@H]3C2)cn1` it is -110%. Turning to `Cc1nc(C)c(C)c(N2C[C@@H](CN3CCCN(C)CC3)[C@@H](CO)C2)n1`, the cytotoxicity at 10 µM was -10.4%. Consider `COCCCn1c(CN2CCCC(O)C2)cnc1S(=O)(=O)C1CCCC1` (stereo not given), for which the cytotoxicity at 10 µM is -13.5%.

Consider `CCN(CC)S(=O)(=O)N1CCCC1c1cccc(Nc2ncc(C)s2)n1` (stereo not given), for which the cytotoxicity at 10 µM is -39.3%.

Consider `O=C(NCc1ccnc(C2CCCOC2)n1)c1cccs1` (stereo not given), for which the cytotoxicity at 10 µM turned out to be 0.44%. With `CCOc1ccc(NC2CCN(C3CC3)C2=O)cn1` (stereo not given) the figure was -0.387%. Consider `CCN(CC)C(=O)CN(C)Cc1nc2c(cnn2C)c(=O)[nH]1`, for which the cytotoxicity at 10 µM was -0.958%. As to `NC(=O)CC1CCN(Cc2ccccc2OCC(F)(F)F)CC1`, the cytotoxicity at 10 µM was -0.535%. `Cc1ccc(CN2Cc3nnn(C)c3C(COCc3ccccn3)C2)s1` (stereo not given): the cytotoxicity at 10 µM was 7.8%.

`c1ccc(-n2ccnc2)c(CNCC2CNc3ccnn3C2)c1` (stereo not given): the cytotoxicity at 10 µM is -8.11%. The figure for `CCc1nc(CC(=O)N2CCOCC2c2ncon2)cs1` (stereo not given) is -2.58%.

On to `N#Cc1cnn(C(=O)CCCOc2ccccc2Cl)c1N`, for which the cytotoxicity at 10 µM was -1.34%. With `Cc1ccn(-c2ccc(NCc3cccnc3N3CCCCC3)nn2)n1` the figure was 3.09%; with `O=C(c1n[nH]c2ccccc12)N1CCCC1c1noc(C2CC2)n1` (stereo not given), -10.8%. As to `COc1ccc(-c2cccc3c2OC(CN)C3)cc1F` (stereo not given), the cytotoxicity at 10 µM is -51.4%. With `COc1ccc(C(CNC(=O)c2cnc(C)cn2)N2CCOCC2)cc1` (stereo not given) the figure was 3.04%; with `O=C([C@H]1COC[C@H]2CN(C3CCOCC3)C[C@H]21)N1CCCCO1`, 5.22%. Regarding `CN(C)c1ncccc1C(=O)N1CCCN(c2cccnn2)CC1`, the cytotoxicity at 10 µM turned out to be 9.41%.

In the case of `CC(C)[C@H](Nc1cc(-c2ccncc2)nc2ccnn12)C(N)=O`, the cytotoxicity at 10 µM was determined as 0.782%. The figure for `CC(C)CN1CCN(C(=O)CCn2cccn2)CC1` is -5.45%; for `COc1ccc2c(=O)n(CC3CC3)ccc2c1OC` it is 12.8%; for `Cc1cc(C)cc(CN2C[C@H]3COC[C@H](N4CCN(C)CC4)[C@H]3C2)c1` it is -93.7%. With `Cc1cc(NC(=O)CCN2CCn3c(nnc3C3CC3)C2)no1`, the cytotoxicity at 10 µM amounted to 7.11%. With `CCn1c(CN(C)C(=O)c2ccc(N(C)C)nc2)nc2ccccc21` the figure was 0.0894%. Take `CC(C)(C)n1ncc2c(=O)[nH]c(N3CCC4(CCCCC4)C3)nc21`: the cytotoxicity at 10 µM is -7.72%. The figure for `CN(C)c1ccccc1CN1CCCCC1CNS(C)(=O)=O` (stereo not given) is 0.212%. The figure for `c1ccc(Cc2noc(CN(Cc3cccs3)CC3CCCO3)n2)cc1` (stereo not given) is -5.77%. With `O=C(c1cccnc1OCC(F)(F)F)N1CCCn2ncnc21` the figure was -6.47%; with `Cc1nc(CN2C(=O)C[C@H]3[C@H]2CCN3C2CCOC2)cs1` (stereo not given in full), -139%. Consider `O=C(Nc1ccccc1CCO)c1cccc(CN2CC[C@H](O)C2)c1`, for which the cytotoxicity at 10 µM is 8.77%. `COc1cc(CNCc2ccnc(N3CCCC3)c2)cc(OC)c1`: the cytotoxicity at 10 µM turned out to be 8.8%. For the molecule `Cc1ccc(C(=O)N2CCC3(CCCCC3)C2)c(=O)[nH]1`, the cytotoxicity at 10 µM is -2.47%. With `O=C(c1ccnc(N2CCOC(c3ccc(Cl)cc3)C2)c1)N1CCCC1` (stereo not given) the figure was -1.8%; with `Cc1nc2cc(=O)[nH]n2c(C)c1CNC(=O)c1cnn(C(C)(C)C)c1`, -4.01%; with `CC(C)(C)c1coc([C@@H]2COCCN2CC2CC2)n1`, -10.1%. For `Cc1ccc(C(=O)N2CCSCC2)cc1NC(=O)Cn1cncn1`, the cytotoxicity at 10 µM was -11.1%.

On to `O=C(CN1CCc2cncnc2C1)Nc1ccc(Cl)cn1`, for which the cytotoxicity at 10 µM is -3.24%. With `O=C(CN1CCN(c2ncnc3cccc(F)c23)CC1)N1CCCC1` the figure was 3.65%; with `CCCOc1ccc(C2SCC(=O)Nc3c2c(=O)[nH]n3C(C)C)cc1` (stereo not given), 5.95%; with `COCCN1C(=O)[C@@H]2CC[C@H]1CN(C(=O)Cc1c(F)cccc1Cl)C2`, -1.02%. With `O=C(NCC1CC1)c1nc(COc2ccc3c(c2)OCO3)no1` the figure was 8.89%; with `Cc1nc(CN2CCCN(C(=O)C(C)OCC3CC3)CC2)cs1` (stereo not given), -3.87%; with `N#Cc1ccc(Nc2nc3c(s2)C(=O)CN(CC2CC2)C3)cc1`, -5.28%. With `CCc1nnc(SC2CCN(c3ccccc3F)C2=O)n1C` (stereo not given), the cytotoxicity at 10 µM was 1.77%. Regarding `CN(C)CCN1C[C@@H]2CN(C(=O)C3CCOC3)C[C@@H]2C1=O` (stereo not given in full), the cytotoxicity at 10 µM is -5.18%. With `CC(C)N1CCCC(C(=O)N(C)CCCc2cnn(C)c2)C1` (stereo not given) the figure was -8.03%; with `Cc1cc(C(=O)NCCCn2nccc2C2CC2)c(=O)[nH]c1C`, 9%; with `CN(CCOc1ccccc1F)S(=O)(=O)CC1CCOCC1`, 6.47%. As to `O=S(=O)(CCCN1CCOC(Cn2cccn2)C1)c1ccccc1` (stereo not given), the cytotoxicity at 10 µM was -2.54%.

On to `CN(CCc1cccs1)C(=O)Nc1cnn(CC2CCCO2)c1` (stereo not given), for which the cytotoxicity at 10 µM is -2.66%. On to `Cc1ccc(-c2nn(C)c(C(=O)O)c2Br)cc1`, for which the cytotoxicity at 10 µM was -49.7%. With `CN(Cc1cccnc1)[C@@H]1CN(C(=O)c2ccco2)[C@@H]2CCCO[C@H]12` the figure was -108%; with `CCn1cnnc1CNC(=O)NC(C)c1cccs1` (stereo not given), -4.92%. Consider `CC(=O)N(C)Cc1cccc(NC(=O)CCCc2nc(C(C)C)no2)c1`, for which the cytotoxicity at 10 µM was -2.07%.

Regarding `CCN(Cc1cnn(CC)c1)Cc1c(Cl)cncc1Cl`, the cytotoxicity at 10 µM was -2.65%. The figure for `O=C(COc1coc(CN2CCOCC2)cc1=O)Nc1ccccc1F` is -10.7%; for `Nc1cc2c(nn1)CCN(C(=O)c1ccccc1Oc1cccnc1)C2` it is -6.21%; for `COc1ccc(C(C)Nc2ncc(C(N)=O)cc2Cl)c(OC)c1` (stereo not given) it is 19.1%. As for `CCCOC(=O)C(C)Sc1nnnn1C1CCOCC1` (stereo not given), the cytotoxicity at 10 µM amounted to 18.1%. The figure for `O=C(c1cccc(N2CCCC2=O)c1)N1CCCC(n2cccn2)C1` (stereo not given) is -8.22%. The figure for `CN(C)Cc1nnc(C(=O)N(C)Cc2ccc(F)cc2)o1` is 0.624%; for `COc1ccc(-c2cc(C3CC3)c(C#N)c(N)n2)cc1F` it is -2.84%. For the molecule `CCn1ncc2c1C(COC)CN(Cc1ccco1)C2` (stereo not given), the cytotoxicity at 10 µM was determined as 7.1%. With `Cc1noc(-c2cccnc2N(C)Cc2ccc([S+](C)[O-])cc2)n1` (stereo not given) the figure was 46%; with `Cc1nc(N)nc(C)c1CC(=O)NCc1ccc2nonc2c1`, 5.6%. The figure for `COC(=O)CN(C(=O)c1ccc(-n2ccnc2)cc1)C1CCCC1` is -7.28%; for `O=c1ccc2c([nH]1)CCN(S(=O)(=O)c1ccc3c(c1)OCCO3)C2` it is -3.06%; for `CCc1nc(C2CCCN2Cc2nc(Cc3ccccc3)no2)no1` (stereo not given) it is 3.12%. For `Cc1ccc(CN2CCN(C3CCCC3)CC2CCO)o1` (stereo not given), the cytotoxicity at 10 µM was -6.05%. Regarding `Fc1ccc(CC2CCN(Cc3cscn3)CC2)cc1`, the cytotoxicity at 10 µM is -7.27%. In the case of `CCC1=N[C@@]2(CC[C@@H]3CN(S(C)(=O)=O)C[C@@H]32)C(=O)N1CC(C)C`, the cytotoxicity at 10 µM worked out at 2.58%. On to `Cc1nn(C)c(C)c1CN1CCCC(c2ccc(C(=O)O)cc2)C1` (stereo not given), for which the cytotoxicity at 10 µM was -8.82%.

Values taken from ChEMBL document CHEMBL4513216, “Probing the Open Global Health Chemical Diversity Library for Multistage-Active Starting Points for Next-Generation Antimalarials” (ACS Infect Dis, 2020).
